Test [1] deals with KB. Put plainly: Inhibitory concentration that reduced the viability of KB cell population by 50%. The test is classed as functional, cell-based. The conditions noted are these: Homo sapiens. An outline of the steps: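 KB cells in Eagle's MEM with 10% calf serum, 37 °C, humidified 5% CO2, seeded at 3 × 10³ cells/mL and cultured 24 h. Compounds added in triplicate at several concentrations, with compound-free control wells, for 3 days. Value is the concentration reducing cell count by 50%.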

Test [2] concerns HT-29. Nature of the test: Inhibitory concentration that reduced the viability of HT 29 cell population by 50%. The conditions noted are these: Homo sapiens. The test is classed as functional, cell-based.
Test [3] relates to SK-OV-3. Put plainly: Inhibitory concentration the viability of SKOV 3 cell population by 50%. The test is classed as functional, cell-based. Conditions: Homo sapiens.
Test [4] has as its system SK-VLB. Put plainly: Inhibitory concentration that reduced the viability of SKVLB cell population by 50%. The test is classed as functional, cell-based. Conditions: Homo sapiens.
Test [5] concerns the target T1, DNA topoisomerase 1 (Homo sapiens, UniProt P11387).
T1 sequence (P11387 whole entry): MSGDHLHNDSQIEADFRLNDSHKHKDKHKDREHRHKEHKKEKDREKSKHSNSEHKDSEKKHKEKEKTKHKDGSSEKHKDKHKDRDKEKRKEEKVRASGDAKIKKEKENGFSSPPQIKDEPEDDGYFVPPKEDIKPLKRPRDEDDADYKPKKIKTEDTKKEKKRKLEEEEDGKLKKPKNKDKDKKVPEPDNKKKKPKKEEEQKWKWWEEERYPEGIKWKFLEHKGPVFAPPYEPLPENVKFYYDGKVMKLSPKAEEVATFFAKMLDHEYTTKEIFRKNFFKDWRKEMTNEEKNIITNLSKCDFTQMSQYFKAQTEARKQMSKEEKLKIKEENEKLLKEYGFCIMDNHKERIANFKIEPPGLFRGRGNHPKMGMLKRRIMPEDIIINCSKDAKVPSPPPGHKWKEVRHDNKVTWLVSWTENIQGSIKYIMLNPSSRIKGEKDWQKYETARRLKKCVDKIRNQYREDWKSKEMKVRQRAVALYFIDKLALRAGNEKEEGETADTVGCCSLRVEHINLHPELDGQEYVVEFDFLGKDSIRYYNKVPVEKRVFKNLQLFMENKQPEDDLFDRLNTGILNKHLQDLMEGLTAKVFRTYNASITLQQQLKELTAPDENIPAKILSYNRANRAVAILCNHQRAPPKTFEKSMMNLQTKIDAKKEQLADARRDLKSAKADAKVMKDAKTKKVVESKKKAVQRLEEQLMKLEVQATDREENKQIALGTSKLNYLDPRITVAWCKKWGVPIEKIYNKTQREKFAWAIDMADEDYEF
Nature of the test: Inhibit supercoil relaxation property of topoisomerase I. An outline of the steps: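 Supercoiled pBR322 DNA (0.25 μg) incubated with topoisomerase I (0.5 unit) and ligand, 30 min at 37 °C. Then a further 30 min at 37 °C in SDS-containing loading buffer, agarose gel run overnight, and ethidium bromide staining. Supercoiled DNA remaining was quantified by laser densitometry of the photographic negative.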

A value given as a limit tells only on which side of the number the result lay.

`CCC1(O)C(=O)OCc2c1cc1n(c2=O)Cc2cc3cc(OCCN)ccc3nc2-1` (centres undefined): the 50% inhibitory concentration (IC50) (usually the midpoint of a concentration-inhibition curve) in test [1] stood at 0.175 µM.

As to `CCCC(=O)Nc1cn(COC)c(C(=O)NCCOc2ccc3nc4c(cc3c2)Cn2c-4cc3c(c2=O)COC(=O)C3(O)CC)n1` (centres undefined), the IC50 in test [2] was 6.9 µM; in test [1], 1 µM; in test [3], 1.3 µM; in test [4] it was over 10 µM; in test [5], 2.38 µM.

With `CCCC(=O)Nc1cc(C(=O)NCCOc2ccc3nc4c(cc3c2)Cn2c-4cc3c(c2=O)COC(=O)C3(O)CC)n(COC)c1` (centres undefined), the IC50 was 8.1 µM in test [2], 15.3 µM in test [1], 5.1 µM in test [3] and over 10 µM in test [4].

As for `CCC1(O)C(=O)OCc2c1cc1n(c2=O)Cc2cc3cc(OCC(=O)O)ccc3nc2-1` (centres undefined), the IC50 in test [2] was determined as 2.8 µM; in test [1], 0.25 µM; in test [3], 1.2 µM; in test [4], 2.1 µM; in test [5], 1.12 µM.

For `CCC1(O)C(=O)OCc2c1cc1n(c2=O)Cc2cc3cc(OCCNC(=O)c4cc(NC(=O)CCCN(C)C)cn4COC)ccc3nc2-1` (centres undefined), the IC50 was found to be 3.4 µM in test [2]; 5.68 µM in test [1]; 1.5 µM in test [3]; 3.5 µM in test [4]; 2.6 µM in test [5].

On to `CCCC(=O)Nc1ccc(C(=O)Nc2cc(C(=O)Nc3cc(C(=O)NCCOc4ccc5nc6c(cc5c4)Cn4c-6cc5c(c4=O)COC(=O)C5(O)CC)n(COC)c3)n(COC)c2)n1COC` (racemic), for which the IC50 in test [2] was 7.1 µM; in test [1] it was 5.09 µM; in test [3], 3.6 µM; in test [4] it was over 10 µM.

As for `CCC1(O)C(=O)OCc2c1cc1n(c2=O)Cc2cc3cc(OCCNC(=O)c4cc(NC(=O)c5cc(NC(=O)c6ccc(NC(=O)CCCN(C)C)n6COC)cn5COC)cn4COC)ccc3nc2-1` (racemic), the IC50 is over 10 µM in test [2]; 1 µM in test [1]; 9.7 µM in test [3]; over 10 µM in test [4]; 1.97 µM in test [5].

Regarding `CCCC(=O)Nc1cn(COC)c(C(=O)Nc2cn(COC)c(C(=O)NCCOc3ccc4nc5c(cc4c3)Cn3c-5cc4c(c3=O)COC(=O)C4(O)CC)n2)n1` (racemic), the IC50 in test [2] was 6 µM; in test [1], 3.08 µM; in test [3] it was 3.2 µM; in test [4], over 10 µM; in test [5] it was 2.42 µM.

Turning to `CCC1(O)C(=O)OCc2c1cc1n(c2=O)Cc2cc3cc(OCC(=O)ONc4cc(C(=O)Nc5cc(C(=O)Nc6cc(C(=O)NCCCN(C)C)n(COC)c6)n(COC)c5)n(COC)c4)ccc3nc2-1` (racemic), the IC50 in test [2] was over 10 µM; in test [1], 5.5 µM; in test [3] it was over 10 µM; in test [4] it was over 10 µM; in test [5], 11.9 µM.

As for `CCC1(O)C(=O)OCc2c1cc1n(c2=O)Cc2cc3cc(OCCNC(=O)c4cc(NC(=O)c5cc(NC(=O)CCCN(C)C)cn5COC)cn4COC)ccc3nc2-1` (racemic), the IC50 was 6.2 µM in test [2]; 6.29 µM in test [1]; 4.3 µM in test [3]; over 10 µM in test [4]; 4.82 µM in test [5].

As to `CCC1(O)C(=O)OCc2c1cc1n(c2=O)Cc2cc3cc(OCC(=O)ONc4cc(C(=O)Nc5cc(C(=O)NCCCN(C)C)n(COC)c5)n(COC)c4)ccc3nc2-1` (racemic), the IC50 in test [2] is over 10 µM; in test [1], 0.663 µM; in test [3], over 10 µM; in test [4], over 10 µM.

Take `CCCC(=O)Nc1cc(C(=O)Nc2cc(C(=O)NCCOc3ccc4nc5c(cc4c3)Cn3c-5cc4c(c3=O)COC(=O)C4(O)CC)n(COC)c2)n(COC)c1` (racemic): the IC50 was over 10 µM in test [2]; 3.25 µM in test [1]; over 10 µM in test [3]; over 10 µM in test [4]; 16.6 µM in test [5].

Consider `CCC1(O)C(=O)OCc2c1cc1n(c2=O)Cc2cc3ccccc3nc2-1` (single isomer, unassigned) [CAMPTOTHECIN], for which the IC50 amounted to 0.0878 µM in test [2], 0.008 µM in test [1], 0.051 µM in test [3] and 0.053 µM in test [4].

On to `COc1cccc2c1C(=O)c1c(O)c3c(c(O)c1C2=O)C[C@@](O)(C(=O)CO)C[C@@H]3O[C@H]1C[C@H](N)[C@H](O)[C@H](C)O1` [DOXORUBICIN], for which the IC50 in test [2] stood at 0.28 µM; in test [1] it was 0.015 µM; in test [3] it was 0.0251 µM; in test [4], 6.54 µM.

`Cn1cc(NC(=O)c2cc(NC(=O)CNC(=N)N)cn2C)cc1C(=O)NCCC(=N)N` [NETROPSIN]: the IC50 was 44.7 µM in test [2], 47.1 µM in test [1], over 10 µM in test [4] and 62 µM in test [5].

For the compound `Cn1cc(NC(=O)c2cc(NC(=O)c3cc(NC=O)cn3C)cn2C)cc1C(=O)NCCC(=N)N` [STALLIMYCIN], the IC50 in test [2] is 54.7 µM; in test [1], 8.4 µM; in test [4], over 10 µM; in test [5], 2.7 µM.
